The source made the active and inactive calls. The rule behind the calls is not given here.
Tests used:
Mus musculus [1] = test: Antiinflammatory activity against carrageenan-induced paw edema in Swiss albino mouse assessed as swelling thickness at 100 mg/kg, po after 90 mins; type: functional
How it was run: (§1)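 Oral dosing in 0.5% CMC; vehicle to controls. Then carrageenan (0.5 mg/25 ll, freshly suspended in 154 mM saline) injected into the right hind paw subplantar tissue; saline into the left paw. Right-left footpad thickness difference measured by dial gauge calliper every 90 min over 6 h. Inhibition % is relative to vehicle control. n = 6; mean ± SEM.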

Mus musculus [2] = test: Antiinflammatory activity against carrageenan-induced paw edema in Swiss albino mouse assessed as swelling thickness at 100 mg/kg, po after 180 mins; type: functional; how it was run: as §1
Mus musculus [3] = test: Antiinflammatory activity against carrageenan-induced paw edema in Swiss albino mouse assessed as swelling thickness at 100 mg/kg, po after 270 mins; type: functional; how it was run: as §1
Mus musculus [4] = test: Antiinflammatory activity against carrageenan-induced paw edema in Swiss albino mouse assessed as swelling thickness at 100 mg/kg, po after 360 mins; type: functional; how it was run: as §1
Mus musculus [5] = test: Inhibition of carrageenan-induced paw edema in Swiss albino mouse at 100 mg/kg, po after 90 mins relative to control; type: functional; settings: 1.5 h; how it was run: as §1
Mus musculus [6] = test: Inhibition of carrageenan-induced paw edema in Swiss albino mouse at 100 mg/kg, po after 180 mins relative to control; type: functional; settings: 3 h; how it was run: as §1
Mus musculus [7] = test: Inhibition of carrageenan-induced paw edema in Swiss albino mouse at 100 mg/kg, po after 270 mins relative to control; type: functional; settings: 4.5 h; how it was run: as §1
Mus musculus [8] = test: Inhibition of carrageenan-induced paw edema in Swiss albino mouse at 100 mg/kg, po after 360 mins relative to control; type: functional; settings: 6 h; how it was run: as §1
Mus musculus [9] = test: Analgesic activity against p-benzoquinone-induced abdominal constriction in Swiss albino mouse assessed as number of writhings at 25 mg/kg, po; type: functional, Abdomen
How it was run: (§2)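 Test samples given orally in 0.5% CMC; vehicle to controls. 60 min later, 2.5% (v/v) p-benzoquinone in distilled water, 0.1 ml/10 g, given i.p. Mice housed singly; writhes counted for 15 min starting 5 min after injection. Activity is % change from vehicle controls. n = 6; mean ± SEM.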

Mus musculus [10] = test: Analgesic activity against p-benzoquinone-induced abdominal constriction in Swiss albino mouse assessed as number of writhings at 50 mg/kg, po; type: functional, Abdomen; how it was run: as §2
Mus musculus [11] = test: Analgesic activity against p-benzoquinone-induced abdominal constriction in Swiss albino mouse assessed as number of writhings at 100 mg/kg, po; type: functional, Abdomen; how it was run: as §2
Mus musculus [12] = test: Analgesic activity against p-benzoquinone-induced abdominal constriction in Swiss albino mouse assessed as number of writhings at 200 mg/kg, po; type: functional, Abdomen; how it was run: as §2
Mus musculus [13] = test: Inhibition of p-benzoquinone-induced writhing in Swiss albino mouse at 25 mg/kg, po relative to control; type: functional
How it was run: (§3)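 Mice, n = 6 per group, dosed orally with a suspension in 0.5% sodium CMC. 60 min later, 0.1 ml/10 g of 2.5% […] p-benzoquinone in distilled water given ip. Abdominal writhes counted per animal for 15 min, starting 5 min after injection. Expressed as % change in mean writhing count versus vehicle controls.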

Mus musculus [14] = test: Inhibition of p-benzoquinone-induced writhing in Swiss albino mouse at 50 mg/kg, po relative to control; type: functional; how it was run: as §3
Mus musculus [15] = test: Inhibition of p-benzoquinone-induced writhing in Swiss albino mouse at 100 mg/kg, po relative to control; type: functional; how it was run: as §3
Mus musculus [16] = test: Inhibition of p-benzoquinone-induced writhing in Swiss albino mouse at 200 mg/kg, po relative to control; type: functional; how it was run: as §3
Mus musculus [17] = test: Gastric-ulcerogenic effect in Swiss albino mouse assessed as lesions at 25 mg/kg, po; type: functional, organism-based; parameters: dose 25 mg/kg
How it was run: (§4)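 Mice killed under deep ether anesthesia 3 h after the writhing test; the oral dose in 0.5% CMC was the one used in that test. Stomachs removed, opened along the great curvature and examined under a dissecting microscope for lesions or bleeding. Reported as ratio of ulceration; n = 6.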

Mus musculus [18] = test: Gastric-ulcerogenic effect in Swiss albino mouse assessed as lesions at 50 mg/kg, po; type: functional, organism-based; parameters: dose 50 mg/kg; how it was run: as §4
Mus musculus [19] = test: Gastric-ulcerogenic effect in Swiss albino mouse assessed as lesions at 100 mg/kg, po; type: functional, organism-based; parameters: dose 100 mg/kg; how it was run: as §4
Mus musculus [20] = test: Antiinflammatory activity against carrageenan-induced paw edema in Swiss albino mouse assessed as swelling thickness at 25 mg/kg, po after 90 mins; type: functional; how it was run: as §1
Mus musculus [21] = test: Antiinflammatory activity against carrageenan-induced paw edema in Swiss albino mouse assessed as swelling thickness at 25 mg/kg, po after 180 mins; type: functional; how it was run: as §1
Mus musculus [22] = test: Antiinflammatory activity against carrageenan-induced paw edema in Swiss albino mouse assessed as swelling thickness at 25 mg/kg, po after 270 mins; type: functional; how it was run: as §1
Mus musculus [23] = test: Antiinflammatory activity against carrageenan-induced paw edema in Swiss albino mouse assessed as swelling thickness at 25 mg/kg, po after 360 mins; type: functional; how it was run: as §1
Mus musculus [24] = test: Antiinflammatory activity against carrageenan-induced paw edema in Swiss albino mouse assessed as swelling thickness at 50 mg/kg, po after 180 mins; type: functional; how it was run: as §1
Mus musculus [25] = test: Antiinflammatory activity against carrageenan-induced paw edema in Swiss albino mouse assessed as swelling thickness at 50 mg/kg, po after 270 mins; type: functional; how it was run: as §1
Mus musculus [26] = test: Antiinflammatory activity against carrageenan-induced paw edema in Swiss albino mouse assessed as swelling thickness at 50 mg/kg, po after 360 mins; type: functional; how it was run: as §1
Mus musculus [27] = test: Antiinflammatory activity against carrageenan-induced paw edema in Swiss albino mouse assessed as swelling thickness at 200 mg/kg, po after 90 mins; type: functional; how it was run: as §1
Mus musculus [28] = test: Antiinflammatory activity against carrageenan-induced paw edema in Swiss albino mouse assessed as swelling thickness at 200 mg/kg, po after 180 mins; type: functional; how it was run: as §1
Mus musculus [29] = test: Antiinflammatory activity against carrageenan-induced paw edema in Swiss albino mouse assessed as swelling thickness at 200 mg/kg, po after 270 mins; type: functional; how it was run: as §1
Mus musculus [30] = test: Antiinflammatory activity against carrageenan-induced paw edema in Swiss albino mouse assessed as swelling thickness at 200 mg/kg, po after 360 mins; type: functional; how it was run: as §1
Mus musculus [31] = test: Inhibition of carrageenan-induced paw edema in Swiss albino mouse at 25 mg/kg, po after 90 mins relative to control; type: functional; settings: 1.5 h; how it was run: as §1
Mus musculus [32] = test: Inhibition of carrageenan-induced paw edema in Swiss albino mouse at 25 mg/kg, po after 180 mins relative to control; type: functional; settings: 3 h; how it was run: as §1
Mus musculus [33] = test: Inhibition of carrageenan-induced paw edema in Swiss albino mouse at 25 mg/kg, po after 270 mins relative to control; type: functional; settings: 4.5 h; how it was run: as §1
Mus musculus [34] = test: Inhibition of carrageenan-induced paw edema in Swiss albino mouse at 25 mg/kg, po after 360 mins relative to control; type: functional; settings: 6 h; how it was run: as §1
Mus musculus [35] = test: Inhibition of carrageenan-induced paw edema in Swiss albino mouse at 50 mg/kg, po after 90 mins relative to control; type: functional; settings: 1.5 h
How it was run: (§5)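 Mice, n = 6 per group. Test agent given orally as a suspension in 0.5% sodium CMC in distilled water; controls received vehicle only. Afterwards, 0.5 mg/25 ll carrageenan in saline (154 mM NaCl) injected subplantar into the right hind paw, saline into the left. Right-minus-left footpad thickness measured by dial gauge caliper every 90 min for 6 h. Inhibition is relative to vehicle-control group means.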

Mus musculus [36] = test: Inhibition of carrageenan-induced paw edema in Swiss albino mouse at 50 mg/kg, po after 180 mins relative to control; type: functional; settings: 3 h; how it was run: as §1
Mus musculus [37] = test: Inhibition of carrageenan-induced paw edema in Swiss albino mouse at 50 mg/kg, po after 270 mins relative to control; type: functional; settings: 4.5 h; how it was run: as §5
Mus musculus [38] = test: Inhibition of carrageenan-induced paw edema in Swiss albino mouse at 50 mg/kg, po after 360 mins relative to control; type: functional; settings: 6 h; how it was run: as §5
Mus musculus [39] = test: Inhibition of carrageenan-induced paw edema in Swiss albino mouse at 200 mg/kg, po after 90 mins relative to control; type: functional; settings: 1.5 h; how it was run: as §1
Mus musculus [40] = test: Inhibition of carrageenan-induced paw edema in Swiss albino mouse at 200 mg/kg, po after 180 mins relative to control; type: functional; settings: 3 h; how it was run: as §1
Mus musculus [41] = test: Inhibition of carrageenan-induced paw edema in Swiss albino mouse at 200 mg/kg, po after 270 mins relative to control; type: functional; settings: 4.5 h; how it was run: as §1
Mus musculus [42] = test: Inhibition of carrageenan-induced paw edema in Swiss albino mouse at 200 mg/kg, po after 360 mins relative to control; type: functional; settings: 6 h; how it was run: as §1
Mus musculus [43] = test: Acute toxicity in Swiss albino mouse assessed as lethal effect at 25 mg/kg/day, po after 72 hrs; type: organism-based; parameters: route oral; settings: in vivo
How it was run: (§6)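 Oral single dose suspended in 0.5% carboxymethylcellulose, given after a 24 h fast; food and water returned 1 h after dosing. Vehicle-only controls. Mice observed at 1 h, then once daily for 72 h, for toxic signs and mortality.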

Mus musculus [44] = test: Acute toxicity in Swiss albino mouse assessed as lethal effect at 50 mg/kg/day, po after 72 hrs; type: organism-based; parameters: route oral; settings: in vivo; how it was run: as §6
Mus musculus [45] = test: Acute toxicity in Swiss albino mouse assessed as lethal effect at 100 mg/kg/day, po after 72 hrs; type: organism-based; parameters: route oral; settings: in vivo; how it was run: as §6
Mus musculus [46] = test: Acute toxicity in Swiss albino mouse assessed as lethal effect at 200 mg/kg/day, po after 72 hrs; type: organism-based; parameters: route oral; settings: in vivo; how it was run: as §6
Mus musculus [47] = test: Antiinflammatory activity against carrageenan-induced paw edema in Swiss albino mouse assessed as swelling thickness at 50 mg/kg, po after 90 mins; type: functional; how it was run: as §1

SMILES: CCS(=O)(=O)c1nc(-c2ccccc2)n[nH]1
- Activity (Mus musculus [1]): 33.2 10^-2mm
- Activity (Mus musculus [2]): 35.2 10^-2mm
- Activity (Mus musculus [3]): 39.2 10^-2mm
- Activity (Mus musculus [4]): 43.5 10^-2mm
- inhibition in vivo at 100 mg/kg (Mus musculus [5]): 25.9%
- inhibition in vivo at 100 mg/kg (Mus musculus [6]): 31.7%
- inhibition in vivo at 100 mg/kg (Mus musculus [7]): 33.3%
- inhibition in vivo at 100 mg/kg (Mus musculus [8]): 36.8%
- Activity (Mus musculus [9]): 38.2
- Activity (Mus musculus [10]): 26.7
- Activity (Mus musculus [11]): 27.5
- Activity (Mus musculus [12]): 48.5
- inhibition in vivo at 25 mg/kg (Mus musculus [13]): 25.7%
- inhibition in vivo at 50 mg/kg (Mus musculus [14]): 48.1%
- inhibition in vivo at 100 mg/kg (Mus musculus [15]): 41.9%
- inhibition in vivo at 200 mg/kg (Mus musculus [16]): 5.6%
- Activity (Mus musculus [17]): Active
- Activity (Mus musculus [18]): Active
- Activity (Mus musculus [19]): Active
- Activity (Mus musculus [20]): 48.6 10^-2mm
- Activity (Mus musculus [21]): 54.9 10^-2mm
- Activity (Mus musculus [22]): 58.1 10^-2mm
- Activity (Mus musculus [23]): 62.4 10^-2mm
- Activity (Mus musculus [24]): 41.3 10^-2mm
- Activity (Mus musculus [25]): 44.6 10^-2mm
- Activity (Mus musculus [26]): 44.2 10^-2mm
- Activity (Mus musculus [27]): 47.9 10^-2mm
- Activity (Mus musculus [28]): 52.3 10^-2mm
- Activity (Mus musculus [29]): 57.6 10^-2mm
- Activity (Mus musculus [30]): 65.2 10^-2mm
- inhibition in vivo at 25 mg/kg (Mus musculus [31]): 8.6%
- inhibition in vivo at 25 mg/kg (Mus musculus [32]): 7.7%
- inhibition in vivo at 25 mg/kg (Mus musculus [33]): 10.3%
- inhibition in vivo at 25 mg/kg (Mus musculus [34]): 13.3%
- inhibition in vivo at 50 mg/kg (Mus musculus [35]): 26.3%
- inhibition in vivo at 50 mg/kg (Mus musculus [36]): 30.5%
- inhibition in vivo at 50 mg/kg (Mus musculus [37]): 31.2%
- inhibition in vivo at 50 mg/kg (Mus musculus [38]): 38.6%
- inhibition in vivo at 200 mg/kg (Mus musculus [39]): 9.9%
- inhibition in vivo at 200 mg/kg (Mus musculus [40]): 11.9%
- inhibition in vivo at 200 mg/kg (Mus musculus [41]): 11.1%
- inhibition in vivo at 200 mg/kg (Mus musculus [42]): 9.4%
- Activity (Mus musculus [43]): Non-toxic
- Activity (Mus musculus [44]): Non-toxic
- Activity (Mus musculus [45]): Non-toxic
- Activity (Mus musculus [46]): Non-toxic
- Activity (Mus musculus [47]): 39.2 10^-2mm

Source: ChEMBL document CHEMBL1142894, “Preparation of 5-aryl-3-alkylthio-l,2,4-triazoles and corresponding sulfones with antiinflammatory-analgesic activity” (Bioorg Med Chem, 2007)
